The list is not random: actives were taken first. Their share in the collection is about 2.3%.
TRPC4 PAM: allosteric potentiators of mouse TRPC4 channel; Q9QUQ5; HEK293 TRPC4beta/mu-opioid, DAMGO EC20, Fluo-4 Ca2+ flux; active compounds read high; B-score at 10 µM; 310,000 compounds, 0.42% hits; AID 2227;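 active means B-score of calcium response area above 5 SD of library B-scores, with initial fluorescence ratio within 5 SD of library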
Target sequence (Q9QUQ5 whole entry, looked up): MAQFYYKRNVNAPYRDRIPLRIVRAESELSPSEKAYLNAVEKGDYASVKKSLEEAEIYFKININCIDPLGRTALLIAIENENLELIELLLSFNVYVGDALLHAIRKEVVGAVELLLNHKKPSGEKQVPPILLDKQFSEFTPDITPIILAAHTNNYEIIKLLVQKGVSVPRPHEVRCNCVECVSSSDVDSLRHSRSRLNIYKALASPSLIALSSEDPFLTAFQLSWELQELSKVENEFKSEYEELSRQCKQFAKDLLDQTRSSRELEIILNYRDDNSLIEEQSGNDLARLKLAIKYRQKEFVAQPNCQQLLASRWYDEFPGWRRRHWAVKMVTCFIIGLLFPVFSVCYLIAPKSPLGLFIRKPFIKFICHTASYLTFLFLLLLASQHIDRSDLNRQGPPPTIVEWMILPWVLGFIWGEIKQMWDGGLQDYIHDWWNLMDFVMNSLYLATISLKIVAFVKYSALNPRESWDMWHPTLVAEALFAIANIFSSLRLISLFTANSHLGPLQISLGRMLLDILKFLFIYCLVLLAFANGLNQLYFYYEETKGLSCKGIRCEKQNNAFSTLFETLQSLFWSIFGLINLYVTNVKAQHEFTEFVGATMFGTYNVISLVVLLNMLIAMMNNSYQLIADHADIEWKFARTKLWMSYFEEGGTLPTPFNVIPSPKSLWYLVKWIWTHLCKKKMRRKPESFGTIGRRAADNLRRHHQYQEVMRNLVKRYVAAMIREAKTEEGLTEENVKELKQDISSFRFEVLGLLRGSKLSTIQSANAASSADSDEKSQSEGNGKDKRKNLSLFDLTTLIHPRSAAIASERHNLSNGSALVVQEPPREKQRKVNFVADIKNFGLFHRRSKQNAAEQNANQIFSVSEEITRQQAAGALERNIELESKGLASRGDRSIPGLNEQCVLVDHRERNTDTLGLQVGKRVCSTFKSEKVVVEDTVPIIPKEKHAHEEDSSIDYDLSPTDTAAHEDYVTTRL
TRPC4 agonist: activators of mouse TRPC4 channel. HEK293 TRPC4beta/mu-opioid, Fluo4 calcium fluorescence; active compounds read high. B-score at 10 µM. 310,000 compounds, 0.49% hits;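 active means B-score above 5 SD of library B-scores, and initial fluorescence ratio not above library mean plus 5 SD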;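 further: positive B-score marks a calcium rise read as TRPC4 activation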
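Test system: HEK293 cells stably co-expressing mouse TRPC4beta and mu-opioid receptor | Schedule: Fluo4 dye loading 45 min at room temperature, 110 s recording | Measured by: Kinetic Fluo4 calcium fluorescence, 5 s baseline at 1 Hz | Evaluation: B score of integrated ratio | Controls: Buffer (low) and maximal DAMGO (high)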
TRPC4 block: inhibitors of mouse TRPC4 channel; Q9QUQ5; B-score at 10 µM; AID 2247; 300,000 compounds, 0.39% hits; HEK293 TRPC4beta/mu-opioid, DAMGO-evoked Fluo4 calcium flux; active compounds read low;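 active means B-score over 3 SD under the library average, no early fluorescence shift, positive overall ratio signal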
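Material: HEK293 cells with stable TRPC4beta plus mu-opioid receptor expression; probe or stimulus: DAMGO in two steps, submaximal then maximal; technique: Fluo4 calcium fluorescence by kinetic imaging, 5 s 1 Hz baseline; measure: integrated fluorescence ratio relative to baseline, converted to per-well B score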
TRPC6 inh: blocks the mouse TRPC6 cation channel | Q61143 | HEK293-TRPC6, membrane potential dye, ACh-evoked depolarization; active compounds read low | B-score at 10 µM | 310,000 compounds, 1.1% hits;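 active means B-score under library mean minus 3 SD, initial fluorescence not abnormally high, positive integrated signal ratio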;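 further: B-score derived from integrated fluorescence ratio over the kinetic read; more negative B-score means stronger inhibition of depolarization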
TRPC6 act: activates the mouse TRPC6 cation channel; HEK293-TRPC6 membrane potential dye fluorescence; active compounds read high; B-score at 10 µM; 310,000 compounds, 0.13% hits; AID 2550;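 active means B-score of the integrated fluorescence ratio above library mean plus 3 SD, and starting fluorescence ratio within library mean plus 5 SD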;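 further: higher score means more depolarization so channel activation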
A number is an active result.

For CCN1CCN(c2ncnc3scc(-c4ccc(C)c(C)c4)c23)CC1 the results were TRPC4 PAM inactive, TRPC4 agonist inactive, TRPC4 block inactive, TRPC6 inh inactive and TRPC6 act inactive.
`CN(C)C(CNC(=O)CCOc1ccccc1)c1ccco1` (stereo not given) gave TRPC4 PAM inactive, TRPC4 agonist inactive, TRPC6 inh inactive and TRPC6 act inactive.
`Cc1ccc(NC(=O)Nc2cccc([N+](=O)[O-])c2)nc1` gave TRPC4 PAM 19, TRPC4 agonist inactive, TRPC4 block inactive, TRPC6 inh inactive and TRPC6 act inactive.
`Clc1cccc(COn2c(-c3ccc(Cl)cc3Cl)nc3ncccc32)c1` gave TRPC4 PAM inactive, TRPC4 agonist inactive, TRPC4 block -6, TRPC6 inh inactive and TRPC6 act inactive.
COc1ccc(NC(=O)CCC(=O)c2ccc(C(C)C)cc2)cc1 was read as TRPC4 PAM inactive, TRPC4 agonist inactive, TRPC4 block inactive, TRPC6 inh inactive and TRPC6 act inactive.
Screening CCOc1cc(Br)ccc1S(=O)(=O)N1CC(C)OC(C)C1 (stereo not given) returned TRPC4 PAM inactive, TRPC4 agonist 43, TRPC4 block inactive, TRPC6 inh inactive and TRPC6 act inactive.
For O=S(=O)(c1ccccc1)c1nc(-c2cccc(Cl)c2)oc1N1CCOCC1 the results were TRPC4 PAM 10, TRPC4 agonist inactive, TRPC4 block inactive, TRPC6 inh inactive and TRPC6 act inactive.
CC1CCC(C(=O)c2c(O)c3ccccc3oc2=O)CC1 (stereo not given) was read as TRPC4 PAM inactive, TRPC4 agonist 44, TRPC4 block inactive, TRPC6 inh inactive and TRPC6 act inactive.
O=[N+]([O-])c1ccc(C[n+]2cccc(O)c2)cc1 was read as TRPC4 PAM inactive, TRPC4 agonist 168, TRPC4 block inactive, TRPC6 inh inactive and TRPC6 act inactive.
`COc1ccc(CN2CCN(c3nc4ccccc4s3)CC2)cc1` gave TRPC4 PAM 23, TRPC4 agonist inactive, TRPC4 block inactive, TRPC6 inh inactive and TRPC6 act inactive.
Screening O=C(Nc1nnc2n1CCS2)c1ccc(Br)o1 returned TRPC4 PAM 68, TRPC4 agonist inactive, TRPC4 block inactive, TRPC6 inh inactive and TRPC6 act inactive.
Screening CCCN(CCC)CCNC(=O)C1CC(=O)N(c2ccc(OC)cc2)C1c1ccc(OC)cc1 (stereo not given) returned TRPC4 PAM inactive, TRPC4 agonist 43, TRPC4 block inactive, TRPC6 inh inactive and TRPC6 act inactive.
`COc1ccc(Cl)cc1C(=O)NCC(c1ccco1)N1CCCC1` (stereo not given) gave TRPC4 PAM inactive, TRPC4 agonist 52, TRPC4 block inactive, TRPC6 inh inactive and TRPC6 act inactive.
For O=C(NC1CCCCC1)N1CCN(C(c2ccccc2)c2ccccc2)CC1 the results were TRPC4 PAM inactive, TRPC4 agonist inactive, TRPC4 block -6, TRPC6 inh inactive and TRPC6 act inactive.
O=C(CSc1cccc[n+]1[O-])c1ccc(Cl)s1 was read as TRPC4 PAM inactive, TRPC4 agonist inactive, TRPC4 block inactive, TRPC6 inh inactive and TRPC6 act inactive.
For COc1ccc(C)cc1NC(=O)c1ccccc1NS(=O)(=O)c1ccc(Cl)s1 the results were TRPC4 PAM inactive, TRPC4 agonist inactive, TRPC4 block inactive, TRPC6 inh inactive and TRPC6 act inactive.
CCCc1ccc2oc(C(=O)NCCN3CCCC(C(N)=O)C3)c(C)c2c1 (stereo not given) was read as TRPC4 PAM 13, TRPC4 agonist inactive, TRPC4 block inactive, TRPC6 inh inactive and TRPC6 act inactive.
`Cc1ccc(NC2(C#N)C(=O)Nc3ccccc32)cc1C` (stereo not given) gave TRPC4 PAM inactive, TRPC4 agonist inactive, TRPC4 block inactive, TRPC6 inh inactive and TRPC6 act inactive.
`Oc1ccccc1-c1cc(C(F)(F)C(F)F)[nH]n1` gave TRPC4 PAM inactive, TRPC4 agonist inactive, TRPC4 block inactive, TRPC6 inh inactive and TRPC6 act inactive.
`N#CCCn1cc(CNCc2ccccc2)c(-c2cccc([N+](=O)[O-])c2)n1` gave TRPC4 PAM inactive, TRPC4 agonist inactive, TRPC4 block -6, TRPC6 inh inactive and TRPC6 act inactive.
CCCc1cc(=O)oc2cc(OCc3ccc(C(=O)O)cc3)ccc12 was read as TRPC4 PAM inactive, TRPC4 agonist inactive, TRPC4 block inactive, TRPC6 inh inactive and TRPC6 act inactive.
`CCOP(=O)(OCC)c1nc(-c2cccc3ccccc23)oc1N1CCCCC1` gave TRPC4 PAM 23, TRPC4 agonist inactive, TRPC4 block inactive, TRPC6 inh inactive and TRPC6 act inactive.
Screening CSc1nc(NCC(C)C)c2c3c(sc2n1)CN(C)CC3 returned TRPC4 PAM inactive, TRPC4 agonist inactive, TRPC4 block inactive, TRPC6 inh inactive and TRPC6 act inactive.
COc1ccc(C(CCNCc2ccc(OC(C)C)cc2)C(C)C)cc1 (stereo not given) was read as TRPC4 PAM inactive, TRPC4 agonist inactive, TRPC4 block inactive, TRPC6 inh inactive and TRPC6 act inactive.
For O=C1OC(N2C(=O)CC[C@H]2C(=O)Nc2ccc3c(c2)OCO3)c2ccccc21 (stereo not given in full) the results were TRPC4 PAM inactive, TRPC4 agonist inactive, TRPC4 block inactive, TRPC6 inh inactive and TRPC6 act inactive.
`O=C(C1CCN(Cc2ccc(F)cc2)CC1)N1CCN(C/C=C/c2ccccc2)CC1` gave TRPC4 PAM inactive, TRPC4 agonist inactive, TRPC4 block inactive, TRPC6 inh inactive and TRPC6 act inactive.
`CC(=O)Nc1ccc(CN2CCCC(C(=O)c3ccc(C(F)(F)F)cc3)C2)cc1` (stereo not given) gave TRPC4 PAM inactive, TRPC4 agonist 234, TRPC4 block inactive, TRPC6 inh inactive and TRPC6 act inactive.
`O=C(C[n+]1ccc(C(=O)NCc2ccccc2)cc1)c1ccc(OC(F)F)cc1` gave TRPC4 PAM 10, TRPC4 agonist inactive, TRPC4 block inactive, TRPC6 inh inactive and TRPC6 act inactive.
For CN(Cc1ccccc1)C(=O)C1CCN(S(=O)(=O)c2cccc3nonc23)CC1 the results were TRPC4 PAM inactive, TRPC4 agonist inactive, TRPC4 block inactive, TRPC6 inh inactive and TRPC6 act inactive.
`CCOc1ccc(C(=O)NCc2ccco2)cc1OC` gave TRPC4 PAM inactive, TRPC4 agonist inactive, TRPC4 block inactive, TRPC6 inh inactive and TRPC6 act inactive.
For CCOC(=O)C1(CC2CCCCO2)CCN(Cc2cc3ccccc3[nH]2)CC1 (stereo not given) the results were TRPC4 PAM inactive, TRPC4 agonist 273, TRPC4 block inactive, TRPC6 inh inactive and TRPC6 act inactive.
For COC(=O)N/N=C/c1cn(Cc2ccc(F)cc2)c2ccccc12 the results were TRPC4 PAM inactive, TRPC4 agonist inactive, TRPC4 block inactive, TRPC6 inh inactive and TRPC6 act inactive.
For Cc1cc(O)cc(O)c1C(=O)Cc1ccccc1 the results were TRPC4 PAM inactive, TRPC4 agonist inactive, TRPC4 block inactive, TRPC6 inh inactive and TRPC6 act inactive.
`O=C(CNC1CCCCCC1)Nc1ccc(N2CCCC2)cc1` gave TRPC4 PAM inactive, TRPC4 agonist inactive, TRPC4 block inactive, TRPC6 inh inactive and TRPC6 act inactive.
